In the first series the target is T1, Cysteinyl leukotriene receptor 1 (Cavia porcellus) (UniProt Q2NNR5).
T1 sequence (whole entry): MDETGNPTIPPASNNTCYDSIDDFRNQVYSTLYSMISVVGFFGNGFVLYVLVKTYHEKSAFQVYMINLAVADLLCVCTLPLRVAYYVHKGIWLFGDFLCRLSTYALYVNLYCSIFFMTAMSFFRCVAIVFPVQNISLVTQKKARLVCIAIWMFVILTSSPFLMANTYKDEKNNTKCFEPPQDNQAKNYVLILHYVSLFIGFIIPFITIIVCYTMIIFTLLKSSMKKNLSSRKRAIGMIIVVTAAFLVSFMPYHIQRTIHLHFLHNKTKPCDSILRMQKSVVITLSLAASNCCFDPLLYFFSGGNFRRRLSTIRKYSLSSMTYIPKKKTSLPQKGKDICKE
As to the kind of experiment: Negative logarithm of molar dissociation constant on guinea pig trachea at LTD4 receptor, when LTE4 is used as agonist. The class given is functional.
Conditions: not given
A digest of the protocol: (§1)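 Guinea pig tracheal spirals, each trachea split into two sections for paired experiments, in 10-mL baths of modified Krebs' buffer at 37 °C gassed with 95% O2/5% CO2. Resting tension was 2 g, with 60 min stabilization. Responses were expressed relative to carbachol (30 μM). Test compound was preincubated 30 min before cumulative LTE4 log-increment curves; paired controls received vehicle. EC50 was obtained by linear regression and KB = [antagonist]/(dose ratio − 1).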
In general, pKB refers to the negative decadic logarithm of the KB, by convention in mol/L. In turn, `COc1cc(C(=O)NS(=O)(=O)c2ccccc2C)ccc1CN1CCOc2ccc(NC(=O)CC3CCCC3)cc21` had a pKB of 9.68.

Compound `COc1cc(C(=O)NS(=O)(=O)c2ccccc2)ccc1Cc1nn(C)c2ccc(NC(=O)OC3CCCC3)cc12` yielded a pKB of 10.3.

Tested on in the next series: not listed separately
As to the kind of experiment: Partition coefficient (logP). The class given is physicochemical. As to conditions: octanol/water.
The term logP denotes the decadic logarithm of the partition coefficient of the neutral form, usually between octanol and water. A lower logP goes with a more hydrophilic compound. As to `c1ccc2[nH]ncc2c1` [INDAZOLE], the logP was 1.82.

Take `Cn1ccc2ccccc21`: the logP was 2.72.

Regarding `c1ccc2[nH]nnc2c1` [BENZOTRIAZOLE], the logP came to 1.34.

The compound `c1ccc2[nH]cnc2c1` [BENZIMIDAZOLE] displayed a logP of 1.2.

Compound `c1ccc2sccc2c1` [BENZOTHIOPHENE] came in with a logP of 3.09.

Tested on in another series: not listed separately
As to the kind of experiment: Antagonist activity was determined. The class given is functional.
Conditions: not given
The method in brief: as §1
The pA2 is the negative logarithm of the molar antagonist concentration that doubles the agonist concentration needed for the same response. A higher pA2 goes with higher antagonist potency. Compound `COc1cc(C(=O)NS(=O)(=O)c2ccccc2)ccc1Cn1ncc2ccc(NC(=O)OC3CCCC3)cc21` [ICI-198615] registered a pA2 of 10.1.

For the next series, the target named is T1, Cysteinyl leukotriene receptor 1 (Cavia porcellus). The experiment in a line: Negative logarithm of molar dissociation constant on guinea pig trachea at Cysteinyl leukotriene D4 receptor, when LTE4 is used as agonist. The class given is functional.
Conditions: not given
A digest of the protocol: as §1
In the case of `COc1cc(C(=O)NS(=O)(=O)c2ccccc2)ccc1Cc1csc2ccc(NC(=O)OC3CCCC3)cc12`, the pKB is 9.31.

With `COc1cc(C(=O)NS(=O)(=O)c2ccccc2)ccc1Cn1nnc2ccc(NC(=O)CC3CCCC3)cc21`, the pKB amounted to 9.86.

For `COc1cc(C(=O)NS(=O)(=O)c2ccccc2)ccc1COc1cccc(NC(=O)OC2CCCC2)c1`, the pKB was 7.14.

As for `COc1cc(C(=O)NS(=O)(=O)c2ccccc2)ccc1Cn1cnc2ccc(NC(=O)CC3CCCC3)cc21`, the pKB came out at 9.22.

Consider `CNc1ccc(NC(=O)OC2CCCC2)cc1C(=O)Cc1ccc(C(=O)NS(=O)(=O)c2ccccc2C)cc1OC`, for which the pKB worked out at 9.07.

`COc1cc(C(=O)NS(=O)(=O)c2ccccc2Cl)ccc1Cc1csc2ccc(NC(=O)CC3CCCC3)cc12` registered a pKB of 9.6.

`COc1cc(C(=O)NS(=O)(=O)c2ccccc2)ccc1CN1CCc2ccc(NC(=O)CC3CCCC3)cc21` returned a pKB of 9.11.

In turn, `COc1cc(C(=O)NS(=O)(=O)c2ccccc2C)ccc1Cc1csc2ccc(NC(=O)CC3CCCC3)cc12` registered a pKB of 9.25.

`COc1cc(C(=O)NS(=O)(=O)c2ccccc2)ccc1CN1CCOc2ccc(NC(=O)OC3CCCC3)cc21` registered a pKB of 9.02.

Compound `COc1cc(C(=O)NS(=O)(=O)c2ccccc2)ccc1CN1CCOc2ccc(NC(=O)CC3CCCC3)cc21` had a pKB of 9.1.

On to `COc1cc(C(=O)NS(=O)(=O)c2ccccc2)ccc1Cn1cnc2ccc(NC(=O)OC3CCCC3)cc21`, for which the pKB is 9.2.

The values above are taken from ChEMBL document CHEMBL1125052, “Synthesis and in vitro LTD4 antagonist activity of bicyclic and monocyclic cyclopentylurethane and cyclopentylacetamide N-arylsulfonyl amides” (J Med Chem, 1990).
